Test results reported in ChEMBL document CHEMBL2040828 (J Med Chem, 2012).

Assays:
[1] = Irreversible inhibition of hepatitis C virus NS5B polymerase; set-up: species or system Hepacivirus hominis
Hepatitis C virus = assay: Antiviral activity against HCV by cell based replicon assay; format: functional, organism-based, Hepacivirus hominis
[2] = AUC in rat at 10 mg/kg, po; format: ADME, organism-based; set-up: dose 10 mg/kg, route oral; conditions: plasma
Procedure, shortened: (§1)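 Single-dose pharmacokinetics: rats were dosed at 10 mg/kg, and monkeys and dogs at 3 mg/kg. Oral AUC, clearance, half-life and bioavailability were determined. All doses were given in 0.4% MC vehicle.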

Plasma [3] = assay: Metabolic stability in human plasma up to 3 hrs; format: ADME, cell-free
Cytochrome P450 3A4 = Cytochrome P450 3A4 (Homo sapiens, UniProt P08684); assay: Inhibition of CYP3A4 up to 30 uM; format: ADME
Chain of Cytochrome P450 3A4 (P08684 whole entry): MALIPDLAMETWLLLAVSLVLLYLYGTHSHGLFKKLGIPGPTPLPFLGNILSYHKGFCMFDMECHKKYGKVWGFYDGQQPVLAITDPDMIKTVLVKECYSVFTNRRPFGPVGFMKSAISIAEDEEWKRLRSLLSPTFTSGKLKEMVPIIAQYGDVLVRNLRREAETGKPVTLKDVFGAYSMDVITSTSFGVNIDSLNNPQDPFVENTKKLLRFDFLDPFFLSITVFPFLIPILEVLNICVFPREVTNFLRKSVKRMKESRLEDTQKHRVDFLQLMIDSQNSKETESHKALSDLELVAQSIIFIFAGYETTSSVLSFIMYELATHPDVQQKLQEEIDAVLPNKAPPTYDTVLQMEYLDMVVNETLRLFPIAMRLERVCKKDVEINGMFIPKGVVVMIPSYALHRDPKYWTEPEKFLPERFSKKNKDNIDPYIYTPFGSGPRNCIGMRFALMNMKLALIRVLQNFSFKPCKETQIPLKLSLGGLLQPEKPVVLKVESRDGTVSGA

[4] = Clearance in dog at 3 mg/kg; format: ADME, organism-based, Canis lupus familiaris; set-up: dose 3 mg/kg; conditions: in vivo; procedure, shortened: as §1
[5] = Oral bioavailability in monkey at 3 mg/kg; format: ADME, organism-based, Macaca mulatta; conditions: rhesus monkey, in vivo; procedure, shortened: as §1
[6] = Clearance in rat at 10 mg/kg; format: ADME, organism-based; set-up: dose 10 mg/kg; conditions: in vivo; procedure, shortened: as §1
[7] = Drug level in rat liver at 10 mg/kg, iv after 6 hrs; format: ADME, organism-based; set-up: dose 10 mg/kg, route intravenous; conditions: read-out: Drug uptake
Salmonella typhimurium [8] = assay: Mutagenic activity in Salmonella typhimurium by mini-AMES test in presence of S9 fraction; format: toxicity, organism-based; conditions: salmonella enterica subsp. enterica serovar typhimurium
[9] = Half life in monkey at 3 mg/kg, iv; format: ADME, organism-based, Macaca mulatta; set-up: dose 3 mg/kg, route intravenous; conditions: rhesus monkey, in vivo; procedure, shortened: as §1
[10] = Clearance in monkey at 3 mg/kg; format: ADME, organism-based, Macaca mulatta; set-up: dose 3 mg/kg; conditions: rhesus monkey, in vivo; procedure, shortened: as §1
[11] = Half life in rat at 10 mg/kg, iv; format: ADME, organism-based; set-up: dose 10 mg/kg, route intravenous; conditions: in vivo; procedure, shortened: as §1
Cytochrome P450 2C9 = Cytochrome P450 2C9 (Homo sapiens, UniProt P11712); assay: Inhibition of CYP2C9 up to 30 uM; format: ADME
Chain of Cytochrome P450 2C9 (P11712 whole entry): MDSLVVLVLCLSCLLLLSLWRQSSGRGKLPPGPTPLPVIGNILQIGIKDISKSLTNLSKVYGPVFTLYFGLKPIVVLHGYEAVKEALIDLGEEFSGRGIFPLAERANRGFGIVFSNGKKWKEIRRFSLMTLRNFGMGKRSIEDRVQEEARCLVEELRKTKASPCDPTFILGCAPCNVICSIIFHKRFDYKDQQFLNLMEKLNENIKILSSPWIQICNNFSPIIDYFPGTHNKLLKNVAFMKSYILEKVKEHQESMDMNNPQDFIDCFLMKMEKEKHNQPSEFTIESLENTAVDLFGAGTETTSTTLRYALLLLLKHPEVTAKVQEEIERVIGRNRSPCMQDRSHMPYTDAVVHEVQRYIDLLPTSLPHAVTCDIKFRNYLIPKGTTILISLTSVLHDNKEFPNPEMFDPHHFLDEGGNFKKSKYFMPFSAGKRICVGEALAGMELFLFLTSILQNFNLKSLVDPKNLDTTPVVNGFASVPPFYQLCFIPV

[12] = AUC in dog at 3 mg/kg, po; format: ADME, organism-based, Canis lupus familiaris; set-up: dose 3 mg/kg, route oral; conditions: plasma; procedure, shortened: as §1
Lupus La protein = target: T1, Lupus La protein (Homo sapiens, UniProt P05455); assay: Binding affinity to human La antigen by NMR based ALARM assay; format: ADME
T1 sequence (P05455 whole entry): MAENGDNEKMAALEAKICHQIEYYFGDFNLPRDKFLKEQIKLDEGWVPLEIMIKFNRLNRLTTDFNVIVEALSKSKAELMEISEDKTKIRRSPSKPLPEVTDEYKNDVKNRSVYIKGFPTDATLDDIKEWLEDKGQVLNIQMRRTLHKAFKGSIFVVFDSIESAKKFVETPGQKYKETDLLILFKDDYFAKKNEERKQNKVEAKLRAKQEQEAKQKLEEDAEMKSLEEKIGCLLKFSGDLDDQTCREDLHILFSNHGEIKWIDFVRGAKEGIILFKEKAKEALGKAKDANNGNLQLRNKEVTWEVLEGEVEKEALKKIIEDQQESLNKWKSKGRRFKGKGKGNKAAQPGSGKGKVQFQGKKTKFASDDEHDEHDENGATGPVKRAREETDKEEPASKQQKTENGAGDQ
Procedure, shortened: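 NMR-based ALARM assay. The compound was incubated with human La antigen, and NMR was used to monitor reaction with the antigen's reactive thiols.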

Plasma [13] = assay: Metabolic stability in rat plasma up to 3 hrs; format: ADME, cell-free
[14] = Half life in dog at 3 mg/kg, iv; format: ADME, organism-based, Canis lupus familiaris; set-up: dose 3 mg/kg, route intravenous; conditions: in vivo; procedure, shortened: as §1
[15] = AUC in monkey at 3 mg/kg, po; format: ADME, organism-based, Macaca mulatta; set-up: dose 3 mg/kg, route oral; conditions: rhesus monkey, plasma; procedure, shortened: as §1
Cytochrome P450 2D6 = Cytochrome P450 2D6 (Homo sapiens, UniProt P10635); assay: Inhibition of CYP2D6 up to 30 uM; format: ADME
Chain of Cytochrome P450 2D6 (P10635 whole entry): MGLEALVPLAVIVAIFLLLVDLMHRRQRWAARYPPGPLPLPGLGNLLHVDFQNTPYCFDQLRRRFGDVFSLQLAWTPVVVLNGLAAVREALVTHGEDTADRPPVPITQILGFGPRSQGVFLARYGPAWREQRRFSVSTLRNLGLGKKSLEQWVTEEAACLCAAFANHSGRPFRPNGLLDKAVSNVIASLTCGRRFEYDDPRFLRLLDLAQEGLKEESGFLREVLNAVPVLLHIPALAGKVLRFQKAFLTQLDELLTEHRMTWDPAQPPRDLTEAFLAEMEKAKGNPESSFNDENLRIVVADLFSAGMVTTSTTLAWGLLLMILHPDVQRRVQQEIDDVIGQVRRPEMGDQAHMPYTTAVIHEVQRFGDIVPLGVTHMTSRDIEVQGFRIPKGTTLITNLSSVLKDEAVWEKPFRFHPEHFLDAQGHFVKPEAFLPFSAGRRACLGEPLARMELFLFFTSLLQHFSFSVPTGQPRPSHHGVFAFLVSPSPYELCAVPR

[16] = Induction of cytochrome P450 activity at 10 uM; format: ADME
[17] = Oral bioavailability in rat at 10 mg/kg; format: ADME, organism-based; conditions: in vivo; procedure, shortened: as §1
[18] = Oral bioavailability in dog at 3 mg/kg; format: ADME, organism-based, Canis lupus familiaris; conditions: in vivo; procedure, shortened: as §1
Salmonella typhimurium [19] = assay: Mutagenic activity in Salmonella typhimurium by mini-AMES test in absence of S9 fraction; format: toxicity, organism-based; conditions: salmonella enterica subsp. enterica serovar typhimurium
[20] = Mutagenic activity in micronuclei assessed as induction of chromosomal damage
Plasma [21] = assay: Metabolic stability in monkey plasma up to 3 hrs; format: ADME, cell-free, Macaca mulatta; conditions: rhesus monkey
Plasma [22] = assay: Metabolic stability in dog plasma up to 3 hrs; format: ADME, cell-free, Canis lupus familiaris

## Cc1ccc2c(c1)c(-c1ccc[nH]c1=O)c(C(=O)NS(=O)(=O)C1CC1)n2Cc1ccnc(N)c1
[1]
  IC50: 6 nM
Hepatitis C virus
  EC50: 500 nM

## Cc1ccc2c(c1)c(-c1ccc[nH]c1=O)c(C(=O)NS(=O)(=O)C1CC1)n2Cc1cc(S(N)(=O)=O)ccc1F
[1]
  IC50: 5 nM
Hepatitis C virus
  EC50: 550 nM

## Cc1ccc2c(c1)c(-c1ccc[nH]c1=O)c(C(=O)NS(=O)(=O)N(C)C)n2Cc1cc([N+](=O)[O-])ccc1F
[1]
  IC50: 5 nM
Hepatitis C virus
  EC50: 0.5 nM

## O=C(NS(=O)(=O)C1CC1)c1c(-c2ccc[nH]c2=O)c2cc(F)ccc2n1Cc1cc([N+](=O)[O-])ccc1F
[1]
  IC50: 5 nM
Hepatitis C virus
  EC50: 6 nM

## Cc1ccc2c(c1)c(-c1ccc[nH]c1=O)c(C(=O)NS(=O)(=O)C1CC1)n2Cc1cc(C#N)ccc1F
[1]
  IC50: 9 nM
Hepatitis C virus
  EC50: 220 nM

## Cc1ccc2c(c1)c(-c1ccc[nH]c1=O)c(C(=O)N[S+]([O-])C(C)C)n2Cc1cc([N+](=O)[O-])ccc1F (stereo not drawn)
[1]
  IC50: 7 nM
Hepatitis C virus
  EC50: 2 nM

## O=C(NS(=O)(=O)C1CC1)c1c(-c2ccc[nH]c2=O)c2cc(Cl)ccc2n1Cc1cc([N+](=O)[O-])ccc1F
[1]
  IC50: 6 nM
[2]
  AUC: 0.3 µM·h
Hepatitis C virus
  EC50: 5 nM

## Cc1ccc2c(c1)c(-c1ccc[nH]c1=O)c(C(=O)O)n2Cc1cc([N+](=O)[O-])ccc1F
[1]
  IC50: 3 nM
[2]
  AUC: 0.14 µM·h
Hepatitis C virus
  EC50: 1 nM

## Cc1ccc2c(c1)c(-c1ccc[nH]c1=O)c(C(=O)NS(=O)(=O)C1CC1)n2Cc1cc([N+](=O)[O-])ccc1Cl
[1]
  IC50: 7 nM
Hepatitis C virus
  EC50: 16 nM

## Cc1ccc2c(c1)c(-c1ccc[nH]c1=O)c(C(=O)NS(=O)(=O)C1CC1)n2Cc1c(F)c(F)cc(S(C)(=O)=O)c1F
[1]
  IC50: 14 nM
Hepatitis C virus
  EC50: 270 nM

## Cc1ccc2c(c1)c(-c1ccc[nH]c1=O)c(C(=O)NS(=O)(=O)C1CC1)n2Cc1c(F)c(F)cc(C(N)=O)c1F
[1]
  IC50: 14 nM
Hepatitis C virus
  EC50: 3300 nM

## Cc1ccc2c(c1)c(-c1ccc[nH]c1=O)c(C(=O)NS(=O)(=O)C1CC1)n2Cc1cc(S(C)(=O)=O)cc(C#N)c1F
[1]
  IC50: 3 nM
Hepatitis C virus
  EC50: 5 nM

## CCc1ccc2c(c1)c(-c1ccc[nH]c1=O)c(C(=O)NS(=O)(=O)C1CC1)n2Cc1cc(S(C)(=O)=O)c(C#N)cc1F
[1]
  IC50: 3 nM
Hepatitis C virus
  EC50: 3 nM

## Cc1ccc2c(c1)c(-c1ccc[nH]c1=O)c(C(=O)NS(=O)(=O)C1CC1)n2Cc1cc([S+]([O-])C(F)(F)F)ccc1Cl (stereo not drawn)
[1]
  IC50: 14 nM
Hepatitis C virus
  EC50: 3400 nM

## CCc1ccc2c(c1)c(-c1ccc[nH]c1=O)c(C(=O)O)n2Cc1cc([N+](=O)[O-])ccc1F
Plasma [3]
  Stability: Stable
Cytochrome P450 3A4
  inhibition (INH): Not Active
[4]
  clearance: 10 mL/min/kg
[5]
  bioavailability: 30%
[1]
  IC50: 5 nM
[6]
  clearance: 8 mL/min/kg
[7]
  concentration at 6 h: 460 nM
Salmonella typhimurium [8]
  Activity: Non-toxic
[9]
  half-life: 1.3 h
[2]
  AUC: 18 µM·h
[10]
  clearance: 10 mL/min/kg
[11]
  half-life: 8.2 h
Hepatitis C virus
  EC50: 1 nM
Cytochrome P450 2C9
  inhibition (INH): Not Active
[12]
  AUC: 11 µM·h
Lupus La protein
  Activity: Not Active
Plasma [13]
  Stability: Stable
[14]
  half-life: 1.2 h
[15]
  AUC: 3.4 µM·h
Cytochrome P450 2D6
  inhibition (INH): Not Active
[16]
  Activity: Not Active
[17]
  bioavailability: 37%
[18]
  bioavailability: 95%
Salmonella typhimurium [19]
  Activity: Non-toxic
[20]
  Activity: Non-toxic
Plasma [21]
  Stability: Stable
Plasma [22]
  Stability: Stable

## O=C(NS(=O)(=O)C1CC1)c1c(-c2ccc[nH]c2=O)c2cc(C(F)(F)F)ccc2n1Cc1cc([N+](=O)[O-])ccc1F
[1]
  IC50: 4 nM
Hepatitis C virus
  EC50: 2 nM

## Cc1ccc2c(c1)c(-c1ccc[nH]c1=O)c(C(=O)NS(=O)(=O)C(C)C)n2Cc1cc([N+](=O)[O-])ccc1F
[1]
  IC50: 4 nM
Hepatitis C virus
  EC50: 3 nM

## Cc1ccc2c(c1)c(-c1ccc[nH]c1=O)c(C(=O)NS(=O)(=O)C1CC1)n2Cc1cc(S(=O)(=O)C(F)(F)F)ccc1Cl
[1]
  IC50: 46 nM
Hepatitis C virus
  EC50: 900 nM
